This note sets out measurements from ChEMBL document CHEMBL1124451, “[(1H-imidazol-1-yl)methyl]- and [(3-pyridinyl)methyl]pyrroles as thromboxane synthetase inhibitors” (J Med Chem, 1989).

The IC50 is the concentration needed to halve the response being measured. As usually defined, the inhibition is the share of the control response that was lost under treatment.

Assay [1] has as its target T1, Thromboxane-A synthase (Homo sapiens) (UniProt P24557).
T1 sequence (whole entry): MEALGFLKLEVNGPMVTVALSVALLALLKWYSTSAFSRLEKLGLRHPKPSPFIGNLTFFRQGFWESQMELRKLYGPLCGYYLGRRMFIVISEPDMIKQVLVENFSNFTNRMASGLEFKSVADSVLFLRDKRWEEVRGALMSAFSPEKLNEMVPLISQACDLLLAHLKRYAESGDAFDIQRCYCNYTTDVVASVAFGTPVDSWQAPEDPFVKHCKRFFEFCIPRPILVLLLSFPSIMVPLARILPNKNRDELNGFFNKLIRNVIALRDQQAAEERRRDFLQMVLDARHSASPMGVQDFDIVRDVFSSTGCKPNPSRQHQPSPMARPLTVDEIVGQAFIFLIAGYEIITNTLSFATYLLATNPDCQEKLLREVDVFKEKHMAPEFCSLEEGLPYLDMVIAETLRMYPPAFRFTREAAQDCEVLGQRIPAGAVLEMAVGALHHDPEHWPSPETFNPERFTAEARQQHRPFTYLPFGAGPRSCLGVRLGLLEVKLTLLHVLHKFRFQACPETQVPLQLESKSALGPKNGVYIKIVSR
Briefly: Relative potency of thromboxane A2 synthetase as reduced ADP-induced aggregation of human platelet rich plasma compared to dazoxiben. Type of assay: functional, cell-free.

In assay [2] the test system is Mus musculus. Nature of the assay: Activity at 20 mg/kg given intravenously against mortality in a pulmonary thromboembolism model in mice (10 animals) at -3h. The format is functional. The settings on record: route intravenous. The essentials: (§1)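 Male Swiss-Webster mice (22-26 g); test material given iv in 0.2 mL CMC before challenge (mostly at -3 h, one group at -1 h). At hour 0, collagen extract plus epinephrine hydrochloride given iv in 0.2 mL 0.9% saline via tail vein. The collagen amount was set per lot as the minimum giving 90-100% mortality in CMC-vehicle controls. Readout: % surviving at 24 h.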

Assay [3] relates to Mus musculus. Briefly: Activity at 10 mg/kg given intravenously against mortality in a pulmonary thromboembolism model in mice (10 animals) at -3h. The settings on record: route intravenous. Type of assay: functional. A digest of the protocol:
as §1

For assay [4], the species on record is Homo sapiens. Briefly: In vitro inhibition of ADP-induced aggregation of human platelet rich plasma in the presence of pig aortal microsomes. The settings on record: Aorta. Type of assay: functional. A digest of the protocol: (§2)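 Human citrated blood (0.38% citrate final), PRP by centrifugation at 200g, room temperature. Drug added to 1.0 mL PRP, 2 min at 37 °C with stirring (500 rpm), then pig aortal microsomes 3 min; microsome amount set by the dazoxiben standard. Aggregation induced by 5 μM ADP (final), read turbidimetrically.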

Assay [5] is filed under the species Homo sapiens. Briefly: Relative potency to inhibit ADP-induced aggregation of human platelet rich plasma compared to that of dazoxiben, in vitro using pig aortal microsomes. The format is functional. The settings on record: Aorta.
For assay [6], the species on record is Homo sapiens. Briefly: In vitro inhibition of ADP-induced aggregation of human platelet rich plasma in the presence of pig aortal microsomes, at 5*10e-6 M compound concentration.
Assay [7] has as its system Mus musculus. Briefly: Activity at 10 mg/kg […] against mortality in a pulmonary thromboembolism model in mice (10 animals) at -5h following oral administration. The format is functional. The essentials:
(§3)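 Male Swiss-Webster mice (22-26 g), 10 per group (one group of 9); test material given po in 0.2 mL CMC at -1, -3, -5 or -18 h before challenge. At hour 0, collagen extract plus epinephrine hydrochloride given iv via tail vein in 0.9% saline. The collagen amount was titrated per lot to 90-100% mortality in vehicle controls. Readout: % surviving at 24 h.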

Assay [8] concerns Mus musculus. Briefly: Activity at 10 mg/kg […] against mortality in a pulmonary thromboembolism model in mice (10 animals) at -18h following oral administration. Type of assay: functional. A digest of the protocol: as §3
In assay [9] the test system is Mus musculus. Nature of the assay: Activity at 10 mg/kg […] against mortality in a pulmonary thromboembolism model in mice (10 animals) at -7h following oral administration. The format is functional.
Assay [10] deals with Mus musculus. Nature of the assay: Activity at 10 mg/kg […] against mortality in a pulmonary thromboembolism model in mice (10 animals) at -1h following oral administration. The format is functional. A digest of the protocol: as §3
The test system of assay [11] is Mus musculus. Nature of the assay: Activity at 10 mg/kg […] against mortality in a pulmonary thromboembolism model in mice (9 animals) at -3h following oral administration. Type of assay: functional. The essentials: as §3
The next assay has as its system Rattus norvegicus. Nature of the assay: Effect of perorally administered compound on systolic blood pressure and proteinuria was studied with a 5/6 renal ablated rat as a model of progressive injury. The format is functional, Artery. A digest of the protocol: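 Male Munich Wistar rats (200-270 g) with 5/6 renal ablation were dosed in drinking water from 1 week post-surgery at 68, 205 or 410 mg/kg/day; controls received water. Conscious systolic pressure measured weekly by tail cuff. 24-h urinary protein measured every 2 weeks by the sulfosalicylic acid method.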

For assay [12], the species on record is Homo sapiens. Briefly: In vitro inhibition of ADP-induced aggregation of human platelet rich plasma in the presence of pig aortal microsomes. Type of assay: functional. The settings on record: Aorta. The essentials: as §2
For assay [13], the species on record is Homo sapiens. Briefly: Relative potency to inhibit ADP-induced aggregation of human platelet rich plasma compared to that of dazoxiben, in vitro using pig aortal microsomes. Type of assay: functional. The settings on record: Aorta.

For `CCn1c(/C=C(/C)C(=O)O)ccc1Cc1cccnc1`, in assay [1], the Relative potency is 45. In the assay on Mus musculus [2], this molecule had a survival at 20 mg/kg of 10%. This molecule gave a survival at 10 mg/kg in the assay on Mus musculus [3] of 10%.
As to `CCOC(=O)/C=C/c1cc(Cn2ccnc2)n(C)c1`, in the assay filed under Homo sapiens [4], the IC50 is 1.8 µM. Moreover, the Relative potency in the assay listed under Homo sapiens [5] was 1.2.
As to `CCOC(=O)/C(C)=C\c1ccc(Cc2cccnc2)n1CC`, the IC50 in the assay filed under Homo sapiens [4] amounted to 14 µM. In the assay filed under Homo sapiens [5], this molecule showed a Relative potency of 0.14.
In assay [1], `Cn1c(/C=C/C(=O)O)ccc1Cn1ccnc1` came in with a Relative potency of 0.75.
Take `C/C(=C\c1cc(Cn2ccnc2)n(C)c1)C(=O)O`: the Relative potency in assay [1] is 1.3.
On to `CCOC(=O)/C(C)=C\c1ccc(Cc2cccnc2)n1C`, for which, in the assay filed under Homo sapiens [6], the inhibition was found to be 49%.
Take `C/C(=C/c1ccc(Cc2cccnc2)n1C(C)C)C(=O)O`: the Relative potency in assay [1] was 0.9.
Molecule `C/C(=C/c1ccc(Cc2cccnc2)n1-c1ccccc1)C(=O)O` returned a Relative potency in assay [1] of 0.08.
As for `CCOC(=O)/C(C)=C\c1ccc(Cc2cccnc2)n1-c1ccccc1`, the IC50 in the assay filed under Homo sapiens [4] worked out at 180 µM. Moreover, the Relative potency in the assay filed under Homo sapiens [5] was 0.01.
As for `C/C(=C/c1ccc(Cc2cccnc2)n1C)C(=O)O`, the Relative potency in assay [1] was found to be 46. The molecule also gave a survival at 20 mg/kg with Mus musculus [2] of 30%. In the assay on Mus musculus [3], this molecule registered a survival at 10 mg/kg of 0%.
Consider `C/C(=C/c1ccc(Cc2cccnc2)n1CC(C)(C)C)C(=O)O`, for which the Relative potency in assay [1] is 0.24.
With `CCOC(=O)/C(C)=C\c1ccc(Cn2ccnc2)[nH]1`, the concentration for half-maximal inhibition (IC50) in the assay filed under Homo sapiens [4] was 8.1 µM. The Relative potency in the assay listed under Homo sapiens [5] is 0.31.
Regarding `CCOC(=O)/C(C)=C\c1cc(Cc2cccnc2)n(C(C)(C)C)c1`, the IC50 in the assay filed under Homo sapiens [4] was 3.2 µM. This molecule also displayed a Relative potency in the assay filed under Homo sapiens [5] of 0.59.
As to `Cc1c(Cn2ccnc2)c2ccccc2n1CCC(=O)O` [DAZMEGREL], the survival at 10 mg/kg in the assay with Mus musculus [7] was 20%; in the assay on Mus musculus [8], 10%; with Mus musculus [9] it was 0%; in the assay on Mus musculus [10], 20%; in the assay on Mus musculus [11], 11%. The IC50 in the assay listed under Homo sapiens [4] was 1.9 µM. In the assay filed under Homo sapiens [5], this molecule showed a Relative potency of 1.
For the molecule `C/C(=C/c1cc(Cc2cccnc2)n(C(C)(C)C)c1)C(=O)O`, the Relative potency in assay [1] was found to be 43. The molecule also displayed a survival at 10 mg/kg with Mus musculus [3] of 30%.
The molecule `COC(=O)[C@@H]1CC1c1ccc(Cn2ccnc2)n1C` (some centres not stated) showed a Relative potency in assay [1] of 0.22.
In the case of `C/C(=C\c1ccc(Cn2ccnc2)[nH]1)C(=O)O`, the Relative potency in [1] came to 0.24.
Consider `CCOC(=O)/C(C)=C\c1ccc(Cc2cccnc2)n1C(C)C`, for which, in the assay listed under Homo sapiens [4], the IC50 turned out to be 32 µM. In the assay listed under Homo sapiens [5], this molecule showed a Relative potency of 0.06.
In turn, `Cn1cc(/C=C/C(=O)O)cc1Cn1ccnc1` had a Relative potency in assay [1] of 0.62.
`CCOC(=O)[C@H](CCc1ccccc1)N[C@@H](C)C(=O)N1CCC[C@H]1C(=O)O` gave an ED with Rattus norvegicus of 4 mg/kg.
With `CCOC(=O)/C(C)=C\c1ccc(Cc2cccnc2)n1CC(C)(C)C`, the IC50 in the assay listed under Homo sapiens [4] is 57 µM. This molecule also gave a Relative potency in the assay listed under Homo sapiens [5] of 0.03.
`CCOC(=O)/C(C)=C/c1cc(Cn2ccnc2)n(C)c1`: in the assay listed under Homo sapiens [4], the IC50 came to 1.8 µM. This molecule returned a Relative potency in the assay listed under Homo sapiens [5] of 1.1.
On to `CCOC(=O)/C=C\c1ccc(Cn2ccnc2)n1C`, for which the IC50 in the assay listed under Homo sapiens [4] was found to be 8.9 µM. The Relative potency in the assay filed under Homo sapiens [5] is 0.25.
As for `C/C(=C\c1ccc(Cn2ccnc2)[nH]1)C(=O)OCc1ccccc1`, the half-inhibitory concentration (IC50) in the assay listed under Homo sapiens [4] is 20 µM. This molecule also yielded a Relative potency in the assay listed under Homo sapiens [5] of 0.11.
As for `CCOC(=O)/C(C)=C\c1ccc(Cn2ccnc2)n1C`, the IC50 in the assay filed under Homo sapiens [12] is 26 µM. This molecule returned a Relative potency in the assay listed under Homo sapiens [13] of 0.08.
